High-throughput results: PubChem BioAssay, several laboratories
Compounds with a hit are over-represented: about 6.8% of the library has one in this group of screens.
ALR H2O2 inh: inhibitors of human sulfhydryl oxidase ALR | hit rate 3.8% among 290,000 | purified ALR, DTT oxidation, H2O2 HRP-luminol luminescence | P55789 | inhibition, % (no concentration beside the values) | AID 485317;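 active = mean replicate inhibition above about 79%, with every replicate also reaching it, limit read from the data; inconclusive = only one of the two criteria met; inactive = mean below limit and not every replicate reaching it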
Target sequence (P55789 whole entry, looked up): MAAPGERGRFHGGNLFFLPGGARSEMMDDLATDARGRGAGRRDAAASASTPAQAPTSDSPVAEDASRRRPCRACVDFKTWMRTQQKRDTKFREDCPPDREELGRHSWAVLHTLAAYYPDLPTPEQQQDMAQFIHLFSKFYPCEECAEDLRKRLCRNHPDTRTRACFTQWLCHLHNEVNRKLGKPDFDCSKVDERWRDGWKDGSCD
PHOSPHO1 block: inhibitors of human PHOSPHO1 phosphatase | Q8TCT1 | recombinant PHOSPHO1, absorbance phosphatase assay | inhibition, % at 13.3 µM | hit rate 1.1% among 290,000; in the data active = inhibition above about 60%
Target sequence (Q8TCT1 whole entry, looked up): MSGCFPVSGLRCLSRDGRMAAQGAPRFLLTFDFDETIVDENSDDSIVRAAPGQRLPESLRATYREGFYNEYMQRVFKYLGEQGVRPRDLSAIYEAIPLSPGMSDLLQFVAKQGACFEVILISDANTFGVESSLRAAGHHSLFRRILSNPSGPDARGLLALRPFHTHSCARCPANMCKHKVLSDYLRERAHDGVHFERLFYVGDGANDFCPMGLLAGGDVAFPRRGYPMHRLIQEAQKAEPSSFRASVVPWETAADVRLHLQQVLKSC
core dimer inh: blocks dimerization of HCV core protein; AID 1899; inhibition, % at 5 µM; hit rate 0.33% among 300,000; TR-FRET GST/Flag-core106 dimerization, 1536-well;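 active = inhibition above the mean of all tested compounds plus 3 SD, set per screening campaign, cut at about 45% in these data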
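Assay system – GST-tagged and Flag-tagged HCV core protein residues 1-106 · Quantity – core106 proteins, GST 13.5 nM and Flag 17 nM · Benchmarks – unlabelled core106 and no-GST-core106 wells · Read-out basis – percent inhibition of core106 dimerization signal · Detection – time-resolved FRET, ex 340 nm, em 617 and 671 nm · Schedule – 4 h at 22.5 °C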
HSF1 activator: increases HSF-1 driven luciferase reporter signal; hit rate 1.7% among 300,000; NIH3T3-HGL HSF-1 luciferase reporter, MG132, 8 h; 100% = twice DMSO control signal; activation, % at 9 µM; AID 504408;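 active = mean replicate activation of at least 50% with a set share of replicates each reaching 50%; inconclusive = only one of those two conditions met; inactive = mean below 50% and too few replicates reaching it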;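 note: 0% = median of the neutral control wells and 100% = twice that signal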
AI-2 QS mod: modulates the Vibrio harveyi AI-2 quorum sensing system; AID 2094; hit rate 0.4% among 300,000; Vibrio harveyi JMH597 AI-2 luminescence/OD600 ratio, 9 h; active compounds read low; strain lacks LuxN and CqsS sensors; 0 = neutral-control median; activity change, % at 7.5 µM; in the data active = activity change below about -75%, passing the limit was not always enough; inconclusive = no clear call, values can overlap the other calls;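 note: luminescence divided by OD600 gain over 9 h not by final OD600 alone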
HSF1 inhib: HSF1 inhibition. NIH3T3-HGL HSE-luciferase, MG132-induced, luminescence 8 h; active compounds read low. activity change, negative = inhibition, % at 7.5 µM (by protocol). hit rate 0.77% among 300,000. AID 2098;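 active = more than half of replicate wells show activity change below -50%, luminescence cut by over half; inconclusive = some wells, but at most half, below -50%; inactive = no replicate well below -50%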;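 note: luciferase reports HSF-1 transcriptional activity via heat shock element; 0% = median of DMSO wells and -100% = zero luminescence signal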
The depositor's hits bear a star; ? = inconclusive; nt = no result given.

SMILES	ALR H2O2 inh	PHOSPHO1 block	core dimer inh	HSF1 activator	AI-2 QS mod	HSF1 inhib
CCOc1ccc(N=Nc2c(=O)[nH]n3c(=O)cc(C)[nH]c23)cc1	58	4	-16	-7	28	-2
Cc1onc(-c2ccccc2)c1CNC(=O)Nc1ccccc1	-3	21	-3	6	-4	3
COCCNC(=O)c1onc(CSc2ccc(Cl)cc2)c1C(=O)O	-6	12	-4	12	19	9
C/C(=N\NC(=O)c1cccc(Br)c1)c1cccnc1	24	1	nt	20	0	11
Cn1c2c(c(=O)n(C)c1=O)[C@@]1(C(=O)Nc3ccccc31)C(C#N)=C(N)O2	47	-1	2	nt	-92*	nt
COc1cc(C(C[N+](=O)[O-])c2c(C)[nH]c3ccccc23)ccc1O (stereo not drawn)	99*	3	-3	-1	9	3
CCO[C@H]1OC(C(=O)NCc2ccccc2)=C[C@@H](C(C)(C)C)[C@@H]1CCCO	6	nt	3	-11	0	0
O=C(CSc1nc2ccccc2o1)Nc1nc2ccc(Br)cc2s1	98*	22	3	10	26	6
O=C(O)c1ccc2nc(-c3ccccc3)sc2c1	nt	9	2	-57	14	-58*
COC(=O)c1ccccc1OCC(=O)N1CCN(c2ccc(OC)cc2)CC1	88*	30	-1	10	8	4
Cc1ccc(NC(=O)COC(=O)c2nn(-c3ccc(Cl)cc3)cc2O)cc1	37	nt	nt	nt	nt	nt
Cc1ccc(O)c(-c2[nH]ncc2C(=O)c2ccc(Br)cc2)c1	22	-6	-1	44	-10	11
CCc1ccc(NC(=S)N2CCCCCCC2)cc1	nt	68*	-1	19	13	16
Cc1ccc(C(=O)N/C(=C\c2ccc(F)cc2)C(=O)NCc2ccncc2)cc1	nt	-2	-6	-7	23	1
O=C(C[n+]1ccccc1)N/N=C/c1c(F)cccc1Cl	0	-3	-6	3	-1	-1
Cc1cccc(C(=O)N2CCc3cc(-c4nc(NC(=O)Cn5nnc6ccccc6c5=O)sc4C)ccc32)c1	nt	-4	52*	nt	16	nt
COc1ccc2sc3ccccc3c(=O)c2c1	-4	26	4	22	21	14
Cc1cc(-c2nnc(SCC(=O)Nc3cccc(Cl)c3)n2N)n[nH]1	-2	44	-6	26	13	-4
O=C(N/N=C/c1cccc([N+](=O)[O-])c1)c1cccs1	nt	9	1	54*	25	24
O=C1ON=C(c2ccccc2)/C1=C/c1ccc(-c2ccccc2[N+](=O)[O-])o1	-4	12	21	nt	nt	nt
COc1ccc(OC)c(C2C(C(=O)Nc3nc4ccccc4s3)=C(C)NC3=C2C(=O)CCC3)c1 (stereo not drawn)	-14	7	6	75*	31	38
CCOC(=O)c1c(C)[nH]c(C(C)=NNC(=O)Cn2nc(C)cc2C)c1C	-3	nt	nt	nt	nt	nt
Cc1cc(Cl)c(OCCN2C(=O)NC(C)(C)C2=O)c(Br)c1	3	16	-2	13	5	4
CN(C)c1ccc(NS(=O)(=O)c2ccc(Cl)cc2)cc1	nt	-4	-6	-47	-8	-44
Cc1nc2ccccc2c(=O)n1/N=C/c1ccc(O)c(O)c1O	98*	32	0	-9	59	-8
SMILES	ALR H2O2 inh	PHOSPHO1 block	core dimer inh	HSF1 activator	AI-2 QS mod	HSF1 inhib
Fc1ccc(CN2CCN(c3ncnc4scc(-c5ccccc5)c34)CC2)cc1	17	28	-2	84*	30	34
CCC(C(=O)Nc1cccnc1Cl)c1ccccc1 (stereo not drawn)	-14	-8	8	11	7	-7
Cc1[nH]c2ccccc2c1C(=O)C(=O)NC1CC1	-3	35	-11	-1	30	-1
C[C@H](NC(=O)c1ccccc1)C(=O)N1CCC2(CC1)NCCc1[nH]cnc12	-4	30	2	-9	17	-3
COC(=O)COc1ccc(C(=O)Cn2c(NCCCO)nc3ccccc32)cc1	-10	nt	1	9	21	-9
C=CCN(CC(=O)Nc1cccnc1)S(=O)(=O)c1ccc(Cl)cc1	0	nt	nt	nt	nt	nt
O=C(CSc1ccc(-c2ccc(F)cc2)nn1)NCc1ccco1	-5	-26	0	-2	10	14
N[C@@H](CO)c1nnc([C@H](CC(=O)O)NC(=O)C2CCNCC2)o1	9	5	-8	-5	2	-4
COc1ccc(/C=N/N=C2/SCC(=O)N2Cc2ccccc2)cc1	-3	28	2	66*	1	35
CCc1nnc2n1N=C(c1ccc(-c3cc(Cl)ccc3Cl)o1)CS2	nt	90*	61*	25	30	1
CCOC(=O)N/C(N)=N/c1nc2ccccc2s1	-4	6	-3	53*	6	23
O=C(/C=C/c1cccc([N+](=O)[O-])c1)OCC(=O)N1CCN(C(=O)c2ccco2)CC1	-10	nt	nt	nt	nt	nt
CSc1ccc(/C=C2\C(=N)N3N=C(CC(=O)N4CCCCC4)SC3=NC2=O)cc1	96*	18	21	5	21	1
COc1ccc(C(=O)Nc2ccc3nc(C)c(C)nc3c2)cc1	-14	3	-5	16	3	16
CN(C)c1ncc(C2=C(Cl)C(=O)C(N3CCCC3)=C(Cl)C2=O)s1	nt	nt	84*	4	135	16
Nc1ccc2c(c1)nc(Cc1ccccc1)n2CCO	97*	8	-13	3	29	-7
Cc1ccc(C(=O)NCCNS(=O)(=O)c2ccccc2)cn1	-3	36	-12	-14	-1	4
CCN(CC)c1ccc(N=Cc2ccccc2[N+](=O)[O-])cc1	87*	-11	-5	1	20	-1
CCOc1ccccc1NC(=S)N1CCN(c2ccc(OC)cc2)CC1	57	32	7	1	1	0
C(=N\Nc1nc2ccccc2s1)/c1ccco1	63	39	-9	65*	15	41
